From ChEMBL document CHEMBL4152188, “Design, synthesis and biological evaluation of C(4) substituted monobactams as antibacterial agents against multidrug-resistant Gram-negative bacteria” (Eur J Med Chem, 2018)
≈ marks a conversion by molar mass, not a printed value.

Columns and labels:
Format in all cases: functional
[1] = system: Escherichia coli; assay: Selectivity index, ratio of MIC for against extended-spectrum beta-lactamase producing Escherichia coli isolate 209285 to MIC for extended-spectrum beta-lactamase producing Escherichia coli isolate 209285 in presence of BPL
[2] = system: Escherichia coli; assay: Antibacterial activity against extended-spectrum beta-lactamase producing Escherichia coli isolate 208687 after 18 hrs in presence of BPL by CLSI broth microdilution method; settings: isolate 208687, 18 h
Procedure, shortened: (§1)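 CLSI broth microdilution against clinical isolates (ESBL E. coli, KPC-2 MDR K. pneumoniae, IMP-4 MDR P. aeruginosa; five per species). Iron limitation: Mueller-Hinton broth supplemented with 16 mg/liter 2,2'-bipyridyl to complex iron and induce iron uptake systems. Read-out: MIC.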

[3] = system: Escherichia coli; assay: Selectivity index, ratio of MIC for against extended-spectrum beta-lactamase producing Escherichia coli isolate 208687 to MIC for extended-spectrum beta-lactamase producing Escherichia coli isolate 208687 in presence of BPL
[4] = system: Escherichia coli; assay: Selectivity index, ratio of MIC for against extended-spectrum beta-lactamase producing Escherichia coli isolate 106342 to MIC for extended-spectrum beta-lactamase producing Escherichia coli isolate 106342 in presence of BPL
[5] = system: Escherichia coli; assay: Antibacterial activity against extended-spectrum beta-lactamase producing Escherichia coli isolate 208687 after 18 hrs by CLSI broth microdilution method; settings: isolate 208687, 18 h
[6] = system: Escherichia coli; assay: Antibacterial activity against Escherichia coli isolate 210737 after 18 hrs by CLSI broth microdilution method; settings: isolate 210737, 18 h
[7] = system: Klebsiella pneumoniae; assay: Antibacterial activity against KPC-2 producing Klebsiella pneumoniae isolate 209735 after 18 hrs in presence of BPL by CLSI broth microdilution method; settings: isolate 209735, 18 h; procedure, shortened: as §1
[8] = system: Pseudomonas aeruginosa; assay: Antibacterial activity against IMP-4 producing Pseudomonas aeruginosa isolate 208247 after 18 hrs in presence of BPL by CLSI broth microdilution method; settings: isolate 208247, 18 h; procedure, shortened: as §1
[9] = system: Pseudomonas aeruginosa; assay: Antibacterial activity against IMP-4 producing Pseudomonas aeruginosa isolate 212886 after 18 hrs by CLSI broth microdilution method; settings: isolate 212886, 18 h
[10] = system: Klebsiella pneumoniae; assay: Antibacterial activity against KPC-2 producing Klebsiella pneumoniae isolate 212229 after 18 hrs in presence of BPL by CLSI broth microdilution method; settings: isolate 212229, 18 h; procedure, shortened: as §1
[11] = system: Escherichia coli; assay: Antibacterial activity against extended-spectrum beta-lactamase producing Escherichia coli isolate 212648 after 18 hrs by CLSI broth microdilution method; settings: isolate 212648, 18 h
[12] = system: Klebsiella pneumoniae; assay: Selectivity index, ratio of MIC for against KPC-2 producing Klebsiella pneumoniae isolate 212423 to MIC for against KPC-2 producing Klebsiella pneumoniae isolate 212423 in presence of BPL
[13] = system: Klebsiella pneumoniae; assay: Antibacterial activity against KPC-2 producing Klebsiella pneumoniae isolate 212229 after 18 hrs by CLSI broth microdilution method; settings: isolate 212229, 18 h
[14] = system: Pseudomonas aeruginosa; assay: Antibacterial activity against IMP-4 producing Pseudomonas aeruginosa isolate 207272 after 18 hrs in presence of BPL by CLSI broth microdilution method; settings: isolate 207272, 18 h; procedure, shortened: as §1
[15] = system: Klebsiella pneumoniae; assay: Selectivity index, ratio of MIC for against KPC-2 producing Klebsiella pneumoniae isolate 209632 to MIC for against KPC-2 producing Klebsiella pneumoniae isolate 209632 in presence of BPL
[16] = system: Pseudomonas aeruginosa; assay: Antibacterial activity against IMP-4 producing Pseudomonas aeruginosa isolate 207272 after 18 hrs by CLSI broth microdilution method; settings: isolate 207272, 18 h
[17] = system: Klebsiella pneumoniae; assay: Antibacterial activity against KPC-2 producing Klebsiella pneumoniae isolate 209735 after 18 hrs by CLSI broth microdilution method; settings: isolate 209735, 18 h
[18] = system: Pseudomonas aeruginosa; assay: Antibacterial activity against IMP-4 producing Pseudomonas aeruginosa isolate 209471 after 18 hrs by CLSI broth microdilution method; settings: isolate 209471, 18 h
[19] = system: Escherichia coli; assay: Antibacterial activity against extended-spectrum beta-lactamase producing Escherichia coli isolate 106342 after 18 hrs by CLSI broth microdilution method; settings: isolate 106342, 18 h
[20] = system: Klebsiella pneumoniae; assay: Antibacterial activity against KPC-2 producing Klebsiella pneumoniae isolate 212423 after 18 hrs in presence of BPL by CLSI broth microdilution method; settings: isolate 212423, 18 h; procedure, shortened: as §1
[21] = system: Klebsiella pneumoniae; assay: Antibacterial activity against KPC-2 producing Klebsiella pneumoniae isolate 209632 after 18 hrs in presence of BPL by CLSI broth microdilution method; settings: isolate 209632, 18 h; procedure, shortened: as §1
[22] = system: Escherichia coli; assay: Antibacterial activity against extended-spectrum beta-lactamase producing Escherichia coli isolate 106342 after 18 hrs in presence of BPL by CLSI broth microdilution method; settings: isolate 106342, 18 h; procedure, shortened: as §1
[23] = system: Escherichia coli; assay: Antibacterial activity against extended-spectrum beta-lactamase producing Escherichia coli isolate 209285 after 18 hrs in presence of BPL by CLSI broth microdilution method; settings: isolate 209285, 18 h; procedure, shortened: as §1
[24] = system: Escherichia coli; assay: Antibacterial activity against extended-spectrum beta-lactamase producing Escherichia coli isolate 212648 after 18 hrs in presence of BPL by CLSI broth microdilution method; settings: isolate 212648, 18 h; procedure, shortened: as §1
[25] = system: Escherichia coli; assay: Selectivity index, ratio of MIC for against Escherichia coli isolate 210737 to MIC for Escherichia coli isolate 210737 in presence of BPL
[26] = system: Klebsiella pneumoniae; assay: Antibacterial activity against KPC-2 producing Klebsiella pneumoniae isolate 212232 after 18 hrs by CLSI broth microdilution method; settings: isolate 212232, 18 h
[27] = system: Klebsiella pneumoniae; assay: Selectivity index, ratio of MIC for against KPC-2 producing Klebsiella pneumoniae isolate 212229 to MIC for against KPC-2 producing Klebsiella pneumoniae isolate 212229 in presence of BPL
[28] = system: Escherichia coli; assay: Antibacterial activity against Escherichia coli isolate 210737 after 18 hrs in presence of BPL by CLSI broth microdilution method; settings: isolate 210737, 18 h; procedure, shortened: as §1
[29] = system: Klebsiella pneumoniae; assay: Antibacterial activity against KPC-2 producing Klebsiella pneumoniae isolate 212423 after 18 hrs by CLSI broth microdilution method; settings: isolate 212423, 18 h
[30] = system: Klebsiella pneumoniae; assay: Antibacterial activity against KPC-2 producing Klebsiella pneumoniae isolate 209632 after 18 hrs by CLSI broth microdilution method; settings: isolate 209632, 18 h
[31] = system: Pseudomonas aeruginosa; assay: Antibacterial activity against IMP-4 producing Pseudomonas aeruginosa isolate 209471 after 18 hrs in presence of BPL by CLSI broth microdilution method; settings: isolate 209471, 18 h; procedure, shortened: as §1
[32] = system: Pseudomonas aeruginosa; assay: Antibacterial activity against IMP-4 producing Pseudomonas aeruginosa isolate 209321 after 18 hrs by CLSI broth microdilution method; settings: isolate 209321, 18 h
[33] = system: Pseudomonas aeruginosa; assay: Antibacterial activity against IMP-4 producing Pseudomonas aeruginosa isolate 208247 after 18 hrs by CLSI broth microdilution method; settings: isolate 208247, 18 h
[34] = system: Klebsiella pneumoniae; assay: Selectivity index, ratio of MIC for against KPC-2 producing Klebsiella pneumoniae isolate 212232 to MIC for against KPC-2 producing Klebsiella pneumoniae isolate 212232 in presence of BPL
[35] = system: Klebsiella pneumoniae; assay: Selectivity index, ratio of MIC for against KPC-2 producing Klebsiella pneumoniae isolate 209735 to MIC for against KPC-2 producing Klebsiella pneumoniae isolate 209735 in presence of BPL
[36] = system: Pseudomonas aeruginosa; assay: Antibacterial activity against IMP-4 producing Pseudomonas aeruginosa isolate 212886 after 18 hrs in presence of BPL by CLSI broth microdilution method; settings: isolate 212886, 18 h; procedure, shortened: as §1
[37] = system: Escherichia coli; assay: Selectivity index, ratio of MIC for against extended-spectrum beta-lactamase producing Escherichia coli isolate 212648 to MIC for extended-spectrum beta-lactamase producing Escherichia coli isolate 212648 in presence of BPL
[38] = system: Escherichia coli; assay: Antibacterial activity against extended-spectrum beta-lactamase producing Escherichia coli isolate 209285 after 18 hrs by CLSI broth microdilution method; settings: isolate 209285, 18 h
[39] = system: Pseudomonas aeruginosa; assay: Antibacterial activity against IMP-4 producing Pseudomonas aeruginosa isolate 209321 after 18 hrs in presence of BPL by CLSI broth microdilution method; settings: isolate 209321, 18 h; procedure, shortened: as §1
[40] = system: Klebsiella pneumoniae; assay: Antibacterial activity against KPC-2 producing Klebsiella pneumoniae isolate 212232 after 18 hrs in presence of BPL by CLSI broth microdilution method; settings: isolate 212232, 18 h; procedure, shortened: as §1

MIC [2]: 1 µg/mL
MIC [5]: 4 µg/mL (≈ 6.82 µM)
MIC [6]: 1 µg/mL (≈ 1.7 µM)
MIC [7]: 1 µg/mL
MIC [8]: 64 µg/mL
MIC [9]: > 64 µg/mL
MIC [10]: 1 µg/mL
MIC [11]: 8 µg/mL (≈ 13.6 µM)
MIC [13]: 8 µg/mL (≈ 13.6 µM)
MIC [14]: 64 µg/mL
MIC [16]: > 64 µg/mL
MIC [17]: 4 µg/mL (≈ 6.82 µM)
MIC [18]: > 64 µg/mL
MIC [19]: 8 µg/mL (≈ 13.6 µM)
MIC [20]: 2 µg/mL
MIC [21]: 1 µg/mL
MIC [22]: 4 µg/mL
MIC [23]: 8 µg/mL
MIC [24]: 2 µg/mL
MIC [26]: 2 µg/mL (≈ 3.41 µM)
MIC [28]: 1 µg/mL
MIC [29]: 4 µg/mL (≈ 6.82 µM)
MIC [30]: 4 µg/mL (≈ 6.82 µM)
MIC [31]: > 64 µg/mL
MIC [32]: > 64 µg/mL
MIC [33]: > 64 µg/mL
MIC [36]: > 64 µg/mL
MIC [38]: 16 µg/mL (≈ 27.3 µM)
MIC [39]: > 64 µg/mL
MIC [40]: 0.06 µg/mL
Compound: CC(C)C(O/N=C(\C(=O)NC1C(=O)N(S(=O)(=O)O)C12CCOCC2)c1csc(N)n1)c1cc(=O)c(O)cn1O (stereo not given)
Selectivity Index [1]: 2
Selectivity Index [3]: 4
Selectivity Index [4]: 2
Selectivity Index [12]: 2
Selectivity Index [15]: 4
Selectivity Index [25]: 1
Selectivity Index [27]: 8
Selectivity Index [34]: 32
Selectivity Index [35]: 4
Selectivity Index [37]: 4
